From ChEMBL document CHEMBL4680083, “Identification of Tricyclic Agonists of Sphingosine-1-phosphate Receptor 1 (S1P) Employing Ligand-Based Drug Design” (J Med Chem, 2016)
Activity calls are given as the source filed them. The calls are words filed in the database; no cut-off is given here.

Assays:
[1] = Plasma concentration in Lewis rat at 1 mg/kg, po measured at 4 hr; type: ADME, organism-based; details: Lewis, plasma
Summary of the method: (§1)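 Lewis rats received a single oral 1.0 mg/kg dose as solution or suspension in PEG300. Blood was drawn retro-orbitally under isoflurane at 4 h and 24 h, within the blood lymphocyte reduction study. n = 3−4 per group, group mean reported.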

[2] = molecular target: Sphingosine 1-phosphate receptor 3 (Homo sapiens, UniProt Q99500); assay: Agonist activity at human S1P3 expressed in CHO cell membranes assessed as stimulation of [35S]-GTPgamma-S binding measured after 45 mins by liquid scintillation counting method; design: species or system Cell membrane
Sphingosine 1-phosphate receptor 3, sequence (Q99500 whole entry): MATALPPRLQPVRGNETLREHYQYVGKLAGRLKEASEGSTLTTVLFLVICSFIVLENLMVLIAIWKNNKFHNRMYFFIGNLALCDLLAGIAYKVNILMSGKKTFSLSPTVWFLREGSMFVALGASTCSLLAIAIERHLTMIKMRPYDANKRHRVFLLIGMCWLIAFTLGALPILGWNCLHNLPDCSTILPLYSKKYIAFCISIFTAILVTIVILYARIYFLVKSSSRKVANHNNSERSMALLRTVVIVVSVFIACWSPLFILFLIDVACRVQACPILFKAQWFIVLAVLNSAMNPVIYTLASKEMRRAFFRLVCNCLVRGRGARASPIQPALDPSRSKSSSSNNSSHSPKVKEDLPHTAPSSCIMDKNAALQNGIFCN

[3] = tested on: Rattus norvegicus; assay: Reduction in circulating lymphocytes count in Lewis rat blood at 1 mg/kg, po measured at 24 hrs by hematology analyzer based analysis; type: functional; design: scale not given: the % may be the effect or the level left
Summary of the method: (§2)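 Lewis rats were given an oral dose as a solution or suspension in PEG300, with controls receiving vehicle only. Blood was taken by retro-orbital bleeding under isoflurane at 4 and 24 h. Lymphocytes were counted on a hematology analyzer. Reduction is relative to the vehicle group, averaged over the animals in each group (n = 3−4).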

[4] = molecular target: Sphingosine 1-phosphate receptor 1 (Homo sapiens, UniProt P21453); assay: Agonist activity at human S1P1 expressed in CHO cell membranes assessed as stimulation of [35S]-GTPgamma-S binding measured after 45 mins by liquid scintillation counting method; design: species or system Cell membrane
Sphingosine 1-phosphate receptor 1, sequence (P21453 whole entry): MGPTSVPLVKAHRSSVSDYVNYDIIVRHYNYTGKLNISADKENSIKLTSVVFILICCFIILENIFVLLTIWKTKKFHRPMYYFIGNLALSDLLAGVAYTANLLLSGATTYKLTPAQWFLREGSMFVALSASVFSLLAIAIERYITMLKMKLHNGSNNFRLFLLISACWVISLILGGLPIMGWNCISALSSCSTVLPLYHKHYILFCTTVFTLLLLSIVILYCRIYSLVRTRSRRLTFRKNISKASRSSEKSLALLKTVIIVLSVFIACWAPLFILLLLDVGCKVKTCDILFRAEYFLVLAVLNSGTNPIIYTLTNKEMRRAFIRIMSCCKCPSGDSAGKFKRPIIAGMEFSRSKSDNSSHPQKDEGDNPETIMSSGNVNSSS
Summary of the method: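 S1P1/CHO cell membranes at 3 μg protein/well with 3-fold compound dilutions. [35S]GTPγS 0.2 nM final, 45 min at room temperature. Filter-plate capture, water washes, scintillation counting. EC50 taken at 50% of each compound's own Ymax.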

[5] = Plasma concentration in Lewis rat at 1 mg/kg, po measured at 24 hrs; type: ADME, organism-based; details: Lewis, plasma; summary of the method: as §1
[6] = tested on: Rattus norvegicus; assay: Reduction in circulating lymphocytes count in Lewis rat blood at 1 mg/kg, po measured at 4 hrs by hematology analyzer based analysis; type: functional; design: scale not given: the % may be the effect or the level left; summary of the method: as §2
[7] = Selectivity index, ratio of EC50 for agonist activity at human S1P3 expressed in CHO cell membranes to EC50 for agonist activity at human S1P1 expressed in CHO cell membranes; type: cell-based
[8] = Ratio of plasma concentration in Lewis rat at 1 mg/kg, po measured at 4 hrs to plasma concentration in Lewis rat at 1 mg/kg, po measured at 24 hrs; type: ADME, organism-based; details: in vivo
[9] = tested on: Rattus norvegicus; assay: Antiarthritic activity in Lewis rat model of Complete Freund's adjuvant-induced arthritis assessed as reduction in paw swelling at 0.1 mg/kg, po qd administered for 21 days after CFA injection and measured weekly three times upto day 21 by water displacement plethysmometry; type: functional; details: time 21.0 day
Summary of the method: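 Male Lewis rats, 200−225 g, n = 8 per group. Immunized at the tail base with 100 μL of 10 mg/mL ground Mycobacterium butyricum in incomplete Freund's adjuvant. Oral dosing once daily in PEG300 vehicle from the day of immunization for 21 days, at 0.03, 0.1 or 1.0 mg/kg. Dexamethasone 0.1 mg/kg PO QD as positive control. Paw volume by water displacement plethysmometry, day 7 to day 21.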

SMILES | concentration at 4 h [1] [nM] | EC50 [2] [nM] | EC50 [4] [nM] | concentration at 24 h [5] [nM] | Ratio [8] | Activity [3] [%] | Activity [6] [%] | Ratio EC50 [7] | Activity [9]
C[C@@H]1C[C@H]2[C@@H]3CCC4=CC(=O)C=C[C@]4(C)[C@@]3(F)[C@@H](O)C[C@]2(C)[C@@]1(O)C(=O)CO |  |  |  |  |  |  |  |  | Active
O=C(O)C1CN(Cc2ccc3c(c2)CCc2nc(-c4onc(-c5ccccc5)c4C(F)(F)F)sc2-3)C1 | 230 | 12000 | 2.4 | 84 | 3 | 85 | 80 | 5000 | 
O=C(O)C1CN(Cc2ccc3c(c2)OCc2c-3noc2-c2onc(-c3ccccc3)c2C(F)(F)F)C1 | 330 | > 31000 | 0.25 | 56 | 6 | 89 | 82 | > 120000 | 
O=C(O)C1CN(Cc2ccc3c(c2)CCc2c-3noc2-c2noc(-c3ccccc3)c2C(F)(F)F)C1 | 160 | 1900 | 0.48 | 43 | 4 | 87 | 83 | 4000 | 
O=C(O)C1CN(Cc2cc3c(cc2F)-c2noc(-c4noc(-c5ccccc5)c4C(F)(F)F)c2CC3)C1 | 320 | 15000 | 1.6 | 46 | 7 | 79 | 74 | 9400 | 
CC(C)Cc1onc(-c2onc3c2CCc2cc(CN4CC(C(=O)O)C4)ccc2-3)c1C(F)(F)F | 520 | > 3100 | 1.5 | 61 | 9 | 80 | 86 | > 2100 | 
O=C(O)C1CN(Cc2ccc3c(n2)CCc2c(-c4noc(-c5ccccc5)c4C(F)(F)F)noc2-3)C1 | 460 | > 63000 | 17 | 47 | 10 | 32 | 76 | > 3700 | 

Further lines, with some results ahead:

concentration at 4 h [1] [nM] | EC50 [2] [nM] | EC50 [4] [nM] | concentration at 24 h [5] [nM] | Ratio [8] | SMILES | Activity [3] [%] | Activity [6] [%] | Ratio EC50 [7] | Activity [9]
190 | 1300 | 1.3 | 4 | 48 | CC1(c2onc(-c3onc4c3CCc3cc(CN5CC(C(=O)O)C5)ccc3-4)c2C(F)(F)F)CC1 | 34 | 85 | 1000 | 
110 | 920 | 5.5 | 11 | 10 | O=C(O)C1CN(Cc2ccc3c(c2)CCc2nc(-c4onc(-c5ccccc5)c4C(F)(F)F)oc2-3)C1 | 2 | 62 | 170 | 
190 | 1200 | 0.87 | 4 | 48 | Cc1cc2c(cc1CN1CC(C(=O)O)C1)CCc1c-2noc1-c1noc(-c2ccccc2)c1C(F)(F)F | 34 | 85 | 1400 | 
230 | 1200 | 0.27 | 46 | 5 | O=C(O)C1CN(Cc2ccc3c(c2)OCc2c-3noc2-c2noc(-c3ccccc3)c2C(F)(F)F)C1 | 93 | 87 | 4400 | 
150 | 1400 | 0.33 | 26 | 6 | O=C(O)C1CN(Cc2ccc3c(c2)CCc2c-3noc2-c2nsc(-c3ccccc3)c2C(F)(F)F)C1 | 85 | 82 | 4200 | 
